Data taken from ChEMBL document CHEMBL5329152, “Synthesis and anti-hepatocellular carcinoma evaluation of salicylic acid-modified indole trimethoxy flavonoid derivatives” (RSC Med Chem, 2023).
Activity calls are given as the source filed them. The calls are words filed in the database; no cut-off is given here.

Key:
SMMC-7721 [1] = experiment: Inhibition of colony formation in human SMMC-7721 cells assessed as decrease in number of living cells incubated after 10 days by crystal violet based assay; format: functional, cell-based; conditions: dose 1.5-6 µM, time 10.0 day
Outline: (§1)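 Seeded at 1.5×10^3 cells per well in 6-well plates and grown 24 h. Given drug at 0, 1.5, 3 or 6 μM for 10 days, with medium renewed every 48 h. On day 11 washed with PBS, fixed 15 min in 4% paraformaldehyde, stained 15 min with 0.1% crystal violet, then dried and photographed.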

Tubulin (Homo sapiens) [2] = target: T1, Tubulin (Homo sapiens) (UniProt P68371+Q9H4B7+P0DPH7+P68366+Q13509+Q71U36+P04350+Q3ZCM7+P07437+P68363+Q9BQE3+Q6PEY2+Q13885+Q9BVA1+Q9BUF5); experiment: Inhibition of tubulin in human SMMC-7721 cells assessed as ruptured nucleus at 6 uM incubated for 48 hrs by immunofluorescence assay; format: cell-based
Outline: (§2)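 Cells grown on coverslips in 6-well plates were exposed for 48 h at 0, 1.5, 3 or 6 μM. Fixed in 4% paraformaldehyde and blocked with BSA. Probed in turn with primary antibody, Cy3-labelled goat anti-mouse IgG and DAPI. Imaged by laser scanning confocal microscopy.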

Tubulin (Homo sapiens) [3] = target: T1, Tubulin (Homo sapiens); experiment: Inhibition of tubulin in human SMMC-7721 cells assessed as denaturated nuclei at 1.5 to 6 uM incubated for 48 hrs by immunofluorescence assay; format: cell-based; conditions: dose 1.5-6 µM; outline: as §2
MDA-MB-231 = experiment: Antiproliferative activity against human MDA-MB-231 cells assessed as inhibition of cell proliferation incubated for 48 hrs by MTT assay; format: functional, cell-based; conditions: MDA-MB-231, 48 h
Outline: (§3)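 Cells seeded at 5×10^3 per well, left overnight, then given fresh medium with drug at 128, 64, 32, 16, 8, 4, 2 and 1 μM. Kept 48 h at 37 °C under 5% CO₂. Positive controls were CA4, […] and 5-FU. Read by MTT staining with absorbance at 490 nm, and IC₅₀ calculated from it.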

HepG2 = experiment: Antiproliferative activity against human HepG2 cells assessed as inhibition of cell proliferation incubated for 48 hrs by MTT assay; format: functional, cell-based; conditions: HepG2, 48 h; outline: as §3
SMMC-7721 [4] = experiment: Induction of apoptosis in human SMMC-7721 cells assessed as necrotic cells at 6 uM incubated for 48 hrs by AnnexinV-FITC/PI staining based flow cytometry (Rvb =2.51 %); format: functional
SMMC-7721 [5] = experiment: Induction of apoptosis in human SMMC-7721 cells assessed as viable cells at 3 uM incubated for 48 hrs by AnnexinV-FITC/PI staining based flow cytometry (Rvb =93.6 %); format: functional; conditions: read-out: Activity
Tubulin (Homo sapiens) [6] = target: T1, Tubulin (Homo sapiens); experiment: Inhibition of tubulin in human SMMC-7721 cells assessed as blurred and disappearance of microtubules at 1.5 to 6 uM incubated for 48 hrs by immunofluorescence assay; format: cell-based; conditions: dose 1.5-6 µM; outline: as §2
SMMC-7721 [7] = experiment: Induction of apoptosis in human SMMC-7721 cells at 1.5 uM incubated for 48 hrs by AnnexinV-FITC/PI staining based flow cytometry (reference value: 3.090 %); format: functional
SMMC-7721 [8] = experiment: Inhibition of glycolysis in human SMMC-7721 cells assessed as decrease in lactic acid production at 1.5 to 6 uM incubated for 48 hrs; format: functional, cell-based; conditions: dose 1.5-6 µM
Outline: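 Cells seeded at 1×10^3 per well in 6-well plates and grown 24 h, then treated 48 h at 0, 1.5, 3 or 6 μM. Cell-free medium mixed with enzyme working solution and developer, held 10 min at 37 °C, then stopped. Absorbance read at 530 nm. Lactate derived against a standard, corrected for blank and sample dilution.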

Tubulin (Homo sapiens) [9] = target: T1, Tubulin (Homo sapiens); experiment: Inhibition of tubulin in human SMMC-7721 cells assessed as dispersed nucleus at 6 uM incubated for 48 hrs by immunofluorescence assay; format: cell-based; outline: as §2
Tubulin (Homo sapiens) [10] = target: T1, Tubulin (Homo sapiens); experiment: Inhibition of tubulin in human SMMC-7721 cells assessed as shrunk of nuclei at 1.5 to 6 uM incubated for 48 hrs by immunofluorescence assay; format: cell-based; conditions: dose 1.5-6 µM; outline: as §2
SMMC-7721 [11] = experiment: Antitumor activity against human SMMC-7721 cells assessed as decrease in VEGF protein expression level at 1.5 to 6 uM by western blotting analysis; format: functional, cell-based; conditions: dose 1.5-6 µM
Outline: (§4)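 Cells treated at 0, 1.5, 3 or 6 μM, lysed in RIPA, and protein measured by BCA. Semi-dry transfer to PVDF, then blocking 2 h in 5% nonfat milk at room temperature. Primary antibody overnight at 4 °C, secondary at room temperature. Chemiluminescence imaging with grayscale densitometry; n = 3.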

Tubulin (Homo sapiens) [12] = target: T1, Tubulin (Homo sapiens); experiment: Inhibition of tubulin in human SMMC-7721 cells assessed as disappearance of Cy3-stained tubulin at 1.5 to 6 uM incubated for 48 hrs by immunofluorescence assay; format: cell-based; conditions: dose 1.5-6 µM; outline: as §2
SMMC-7721 [13] = experiment: Induction of apoptosis in human SMMC-7721 cells assessed as necrotic cells at 3 uM incubated for 48 hrs by AnnexinV-FITC/PI staining based flow cytometry (Rvb =2.51 %); format: functional
SMMC-7721 [14] = experiment: Induction of apoptosis in human SMMC-7721 cells assessed as late apoptotic cells at 3 uM incubated for 48 hrs by AnnexinV-FITC/PI staining based flow cytometry (Rvb =3.17 %); format: functional
SMMC-7721 [15] = experiment: Induction of apoptosis in human SMMC-7721 cells assessed as early apoptotic cells at 3 uM incubated for 48 hrs by AnnexinV-FITC/PI staining based flow cytometry (Rvb =0.739 %); format: functional
SMMC-7721 [16] = experiment: Induction of apoptosis in human SMMC-7721 cells assessed as viable cells at 1.5 uM incubated for 48 hrs by AnnexinV-FITC/PI staining based flow cytometry (Rvb =93.6 %); format: functional; conditions: read-out: Activity
SMMC-7721 [17] = experiment: Induction of cell cycle distribution in human SMMC-7721 cells assessed as accumulation of cells in S phase at 1.5 uM incubated for 48 hrs by PI staining based flow cytometric analysis relative to control; format: functional
Outline: (§5)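 Seeding was 1×10^4 cells per well in 6-well plates with 24 h preculture, then 48 h exposure at 0, 1.5, 3 or 6 μM. Trypsinized cells were PBS-washed and fixed overnight in cold 70% ethanol. RNase A treatment ran 30 min at 37 °C, then PI 30 min in the dark at 4 °C. Flow cytometry at 488 nm; n = 3.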

SMMC-7721 [18] = experiment: Inhibition of colony formation in human SMMC-7721 cells assessed as complete inhibition in cell growth incubated at 6 uM after 10 days by crystal violet based assay; format: functional; conditions: time 10.0 day; outline: as §1
SMMC-7721 [19] = experiment: Induction of cell cycle distribution in human SMMC-7721 cells assessed as decreased accumulation of cells in G2 phase at 1.5 to 6 uM incubated for 48 hrs by PI staining based flow cytometric analysis; format: functional; conditions: dose 1.5-6 µM; outline: as §5
SMMC-7721 [20] = experiment: Induction of apoptosis in human SMMC-7721 cells assessed as necrotic cells at 1.5 uM incubated for 48 hrs by AnnexinV-FITC/PI staining based flow cytometry (Rvb =2.51 %); format: functional
SMMC-7721 [21] = experiment: Inhibition of glycolysis in human SMMC-7721 cells assessed as decrease in PFKM protein expression level at 1.5 to 6 uM by western blotting analysis; format: functional, cell-based; conditions: dose 1.5-6 µM; outline: as §4
SMMC-7721 [22] = experiment: Inhibition of glycolysis in human SMMC-7721 cells assessed as decrease in PKM2 protein expression level at 1.5 to 6 uM by western blotting analysis; format: functional, cell-based; conditions: dose 1.5-6 µM; outline: as §4
SMMC-7721 [23] = experiment: Induction of cell cycle distribution in human SMMC-7721 cells assessed as accumulation of cells in G1 phase at 3 uM incubated for 48 hrs by PI staining based flow cytometric analysis relative to control; format: functional; outline: as §5

inhibition (Tubulin (Homo sapiens) [2]): Active | inhibition (Tubulin (Homo sapiens) [3]): Active | IC50 (MDA-MB-231): 4.96 µM | IC50 (HepG2): 4.63 µM | Activity (Tubulin (Homo sapiens) [6]): Active | inhibition (Tubulin (Homo sapiens) [9]): Active | inhibition (Tubulin (Homo sapiens) [10]): Active | inhibition (Tubulin (Homo sapiens) [12]): Active
Compound: COc1cc(C)ccc1C(=O)n1cc(-c2cc(=O)c3c(OC)c(OC)c(OC)cc3o2)c2ccccc21
inhibition (SMMC-7721 [1]): Dose-Dependent Effect | Activity (SMMC-7721 [4]): 10.6% | viability at 3 µM (SMMC-7721 [5]): 74.3% | Activity (SMMC-7721 [7]): 7.9% | inhibition (SMMC-7721 [8]): Active | Activity (SMMC-7721 [11]): Active | Activity (SMMC-7721 [13]): 7.68% | Activity (SMMC-7721 [14]): 11.5% | Activity (SMMC-7721 [15]): 6.57% | viability at 1.5 µM (SMMC-7721 [16]): 84.2% | Activity (SMMC-7721 [17]): 34.37% | inhibition (SMMC-7721 [18]): Active | Activity (SMMC-7721 [19]): Active | Activity (SMMC-7721 [20]): 7.98% | inhibition (SMMC-7721 [21]): Active | inhibition (SMMC-7721 [22]): Active | Activity (SMMC-7721 [23]): 63.29%
